Only some compounds are listed: those with a hit (about 4% of all), similar ones and a draw of the others.
KCNK3 block – human KCNK3 channel inhibition, primary screen; CHO-KCNK3 thallium flux, FluxOR fluorescence; active compounds read low; hit rate 0.84% among 340,000; AID 602410; O14649; B-score at 10 µM;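 active = B-score under library mean minus 4 SD, starting fluorescence ratio at most library mean plus 5 SD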;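 note: more negative B-score means stronger inhibition of thallium flux through KCNK3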
PHOSPHO1 block – blocks human PHOSPHO1 phosphatase activity; Q8TCT1; recombinant PHOSPHO1, absorbance phosphatase assay; inhibition, % at 13.3 µM; hit rate 1.1% among 290,000; in the data active = inhibition above about 60%
KCNQ1 act – human KCNQ1 channel potentiation or activation; B-score at 10 µM; CHO-K1 KCNQ1, thallium flux FluxOR fluorescence; active compounds read high; hit rate 0.35% among 310,000; P51787;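 active = fluorescence ratio B-score, a plate-corrected score, at least three library SD, with initial intensity B-score within 5 SD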
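System: CHO-K1 cells stably expressing KCNQ1 / Medium: assay buffer for compound exposure, DMSO matched across wells / Reagent: thallium- and potassium-containing depolarizing buffer / Compound: one concentration, matched DMSO / Incubation: 20 min compound pretreatment at room temperature / Measured by: kinetic FluxOR fluorescence, 10 s baseline plus 110 s post-stimulus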
KCNK9 inh – inhibitors of human KCNK9 two-pore domain potassium channel; HEK293 KCNK9, FluxOR thallium flux fluorescence; active compounds read low; B-score at 10 µM; hit rate 1.2% among 310,000; Q9NPC2; AID 488922;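 active = ratio B-score over 3 SD below the library mean, with starting fluorescence within 5 SD of its mean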;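 note: negative B-score means less thallium flux so channel inhibition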
hERG rescue – shields human hERG channel from block by proarrhythmic agents; CHO-hERG, FluxOR thallium flux, dofetilide IC70 present; activation (rescue from dofetilide block), less the hit threshold, % at 10 µM; hit rate 0.51% among 310,000;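 active = activation above the mean of controls blocked by dofetilide plus 5 SD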;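 note: thallium influx through hERG after potassium depolarization seen as dye fluorescence rise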
Target sequence (Q12809 whole entry, looked up): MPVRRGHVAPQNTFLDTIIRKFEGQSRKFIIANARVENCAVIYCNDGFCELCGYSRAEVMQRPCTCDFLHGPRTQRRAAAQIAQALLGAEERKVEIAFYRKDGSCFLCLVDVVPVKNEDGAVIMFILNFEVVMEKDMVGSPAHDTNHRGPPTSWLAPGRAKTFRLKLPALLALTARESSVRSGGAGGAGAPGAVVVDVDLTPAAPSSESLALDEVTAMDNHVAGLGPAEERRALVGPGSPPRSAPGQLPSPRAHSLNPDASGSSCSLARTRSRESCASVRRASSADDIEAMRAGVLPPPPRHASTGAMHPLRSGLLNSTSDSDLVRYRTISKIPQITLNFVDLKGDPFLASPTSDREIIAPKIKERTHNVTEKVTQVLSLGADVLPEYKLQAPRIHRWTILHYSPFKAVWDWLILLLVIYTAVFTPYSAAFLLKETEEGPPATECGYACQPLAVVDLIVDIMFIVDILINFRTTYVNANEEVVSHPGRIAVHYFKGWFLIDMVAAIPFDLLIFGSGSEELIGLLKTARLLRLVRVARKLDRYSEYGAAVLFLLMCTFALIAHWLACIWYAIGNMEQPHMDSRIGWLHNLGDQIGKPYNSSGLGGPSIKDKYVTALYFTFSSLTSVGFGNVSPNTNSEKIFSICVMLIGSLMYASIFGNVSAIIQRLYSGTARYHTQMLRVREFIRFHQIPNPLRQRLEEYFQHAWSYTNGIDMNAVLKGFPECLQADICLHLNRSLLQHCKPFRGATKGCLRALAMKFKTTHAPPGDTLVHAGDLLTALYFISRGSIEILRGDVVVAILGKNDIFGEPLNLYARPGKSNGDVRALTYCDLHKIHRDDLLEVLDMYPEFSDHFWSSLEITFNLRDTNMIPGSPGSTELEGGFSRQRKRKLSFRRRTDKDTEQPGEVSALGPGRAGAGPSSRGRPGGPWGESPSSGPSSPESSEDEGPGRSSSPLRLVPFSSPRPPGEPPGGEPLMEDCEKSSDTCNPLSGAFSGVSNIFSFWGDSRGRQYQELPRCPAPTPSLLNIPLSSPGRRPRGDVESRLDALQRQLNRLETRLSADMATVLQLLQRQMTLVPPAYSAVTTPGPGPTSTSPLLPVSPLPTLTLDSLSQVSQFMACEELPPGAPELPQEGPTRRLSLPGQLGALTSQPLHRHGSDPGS
KCNQ1 inh – blocks the human KCNQ1 potassium channel. P51787. CHO-K1 KCNQ1, FluxOR thallium flux fluorescence; active compounds read high. B-score at 10 µM. hit rate 1.3% among 310,000;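 active = compounds whose thallium flux B-score, printed positive for inhibition, exceeds three library SD while starting fluorescence stays within three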;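 note: channel opened by potassium depolarization with thallium stimulus after 20 min compound exposure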
Each line names hits and unclear results; the compound was inactive in the other large screens.

COc1ccc(-c2nc(SCC(=O)NCc3ccco3)c(-c3ccccc3)[nH]2)cc1OC	PHOSPHO1 block 63
Cc1sc2ncn(-c3ccccc3)c(=O)c2c1C	none
O=C(O)c1cc2c(ccc3ccccc32)o1	none
Cc1cccc(NC(=O)C2CCN(C(=O)c3ccco3)CC2)c1C	none
Cc1cc(C(=O)CSc2nnc(-c3ccc(OC(F)F)cc3)o2)c(C)n1Cc1cccs1	PHOSPHO1 block 94
COc1cc(OC)c(C2CC(=O)N3CN(c4ccc(C)cc4)CSC3=C2C#N)cc1OC (stereo unspecified)	PHOSPHO1 block 96
Cc1cc[n+](CC(=O)Nc2cccc(C)c2)cc1	none (no result: PHOSPHO1 block)
Cn1cnnc1SCc1ccc(-c2ccc(Br)cc2)o1	PHOSPHO1 block 85
CCC(=O)Nc1cc(-c2nn3c(C)nnc3s2)ccc1C	KCNQ1 act 8
CC1=NC(=O)C(N=Nc2cccc(O)c2)N1c1ccccc1 (stereo unspecified)	PHOSPHO1 block 95
COCc1c(C(=O)NCCOc2ccc(Cl)cc2)oc2ccccc12	KCNK3 block -8.9 (no result: PHOSPHO1 block, KCNQ1 act, KCNK9 inh, hERG rescue, KCNQ1 inh)
C=CCN(CC=C)CCOc1ccc(C)cc1[N+](=O)[O-]	none
O=C(NCCc1cccc(C(F)(F)F)c1)C1CCC(=O)N(Cc2ccc(Cl)cc2)C1 (stereo unspecified)	PHOSPHO1 block 67.6
CCn1c(SCC(=O)NC(=O)Nc2ccc3c(c2)OCCO3)nnc1-c1cccs1	PHOSPHO1 block 65.3
Cc1sc(NC(=O)c2ccco2)c(C(c2cccnc2)N2CCN(CCO)CC2)c1C (stereo unspecified)	none
N#CC1=C(N)n2c(s/c(=C\c3ccco3)c2=O)=C(C#N)C1c1ccco1 (stereo unspecified)	none
COc1ccc(-c2cc(C(=O)N3CCc4ccccc4C3)no2)cc1	none
CN(C)c1ccc(NC(=O)c2sc(SCC(=O)Nc3nccs3)nc2N)cc1	PHOSPHO1 block 67
Nn1cc(-c2ccccc2)nc1SCC(=O)NCCN1C(=O)CSC1=O	PHOSPHO1 block 82
O=C(O)c1ccccc1-c1ccc(/C=c2\sc3nc4cc(Br)cnc4n3c2=O)o1	PHOSPHO1 block 62.0
CC(C(=O)N1CCCCCC1)c1ccc([N+](=O)[O-])cc1 (stereo unspecified)	none
CCCOc1cccc(-c2cc(C(=O)N/N=C/c3cccnc3)c3ccccc3n2)c1	KCNQ1 inh 9
CC(=O)NC1=NN(C(C)=O)C(c2cccs2)S1 (stereo unspecified)	none
CC(C)Cn1c(-c2ccco2)n[nH]c1=S	PHOSPHO1 block 80
COc1ccc(NC(=O)Cc2ccc(-c3ccccc3)cc2)cn1	none
CC(OC(=O)c1ccc(Cl)nc1)C(=O)N1CCc2ccccc21 (stereo unspecified)	none (no result: PHOSPHO1 block)
O=S(=O)([N-]c1nc2ccccc2nc1-n1cc[n+](Cc2ccccc2)c1)c1ccc(Br)cc1	none
OCCC1CN(Cc2ccc(-c3ccco3)cc2)CCN1Cc1ccsc1 (stereo unspecified)	none
COc1ccc(OCC(=O)Nc2ccc3c(c2)nc(CCN2CCCC2)n3C)cc1	none
O=C(NC1CC1)C1=C[C@@H](c2ccc(C(F)(F)F)cc2)C[C@@H](OCc2ccc(CO)cc2)O1	none (no result: PHOSPHO1 block)
Cn1c(=O)oc2cc(S(=O)(=O)CCC(=O)N3CCN(c4ccccc4F)CC3)ccc21	none
COc1ccc(-c2c(C#Cc3ccsc3)c3cc(-c4ccc5c(c4)OCO5)ccc3n2C)cc1	none (no result: PHOSPHO1 block, KCNQ1 act, KCNK9 inh, hERG rescue, KCNQ1 inh)
Cc1nn(Cc2ccc(C(=O)NC(C)(C)C)o2)c(C)c1Br	none
COC(=O)c1ccc(CSc2nnc(Nc3ccccc3OC)s2)o1	PHOSPHO1 block 67 (no result: KCNK3 block)
CCC1CCCCN1c1nc(-c2ccncc2)nc2ccccc12 (stereo unspecified)	KCNK9 inh -6.85
COC(=O)c1c(NS(=O)(=O)Cc2ccccc2)sc2c1CCCC2	PHOSPHO1 block 71, KCNQ1 act 13, hERG rescue 18
Cc1cc(O)c(C(C)C)cc1N=C1CSC(=O)N1	PHOSPHO1 block 87
Cc1[nH]c2ccccc2c1C1=CC(=O)C=CC1=O	KCNK3 block -9.2 (no result: PHOSPHO1 block, KCNQ1 act, KCNK9 inh, hERG rescue, KCNQ1 inh)
CC1CCCC(n2c(=S)[nH]c3ccccc3c2=O)C1C (stereo unspecified)	KCNQ1 act 41
COc1ccc(CCNC(=O)c2cc3ccccc3oc2=O)cc1	hERG rescue 7.8
CCOC(=O)/C(=N\Nc1ccccc1Cl)N1CC(C)OC(C)C1 (stereo unspecified)	none
